The record followed here is PubChem BioAssay.

Assay [1] can be described thus: Her2 expression decrease, cell viability multiplex – SKBR3 breast tumor cells, AlphaScreen, ATP viability, primary screen (AID 461;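 active means Her2 level under about 52% in both replicate screens, with viability over 70% of control, limit read from the data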;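 on Her2 level: lower value means less Her2 protein in the cells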;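 on viability: percent of carrier control wells set as 100% viability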). Conditions: SKBR3 Her2 protein level, 18-24 h, measured here: SKBR3 viability, ATP luminescence, at 10 µM.
Assay [2] has as its target Receptor tyrosine-protein kinase erbB-2 (Homo sapiens) (UniProt P04626). Described as above. Conditions: 18-24 h, at 10 µM, stronger effect = lower value.
Assay [3] in a line: reduced viability of SK-BR-3 breast cancer cells – cell-based, 24 h, human, pilot screen (AID 572;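 active means viability at or below 10% of carrier control in both of two separate runs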;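 further: compound exposure lasted between 18 and 24 h rather than exactly 24 h; 100% = carrier-treated control wells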). Conditions: SK-BR-3 viability, CellTiter-Glo luminescence, at 10 µM, stronger effect = lower value.
Assay [4] is described as follows: HUVEC growth inhibition – cell-based, human, primary screen (AID 575;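 active means viability at or below 30% in both replicate assays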;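 further: 100% = median of untreated cell wells with 0.1% DMSO on each plate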). The conditions noted are these: HUVEC proliferation, CellTiter-Glo luminescence, 72 h; at 10 µM; stronger effect = lower value. In a few lines:
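Material: primary human umbilical vein endothelial cells / Schedule: 72 h exposure, 37 °C, 5% CO2, 30 min RT equilibration / Signal: ATP-based CellTiter-Glo luminescent read / Read-out basis: percent of median DMSO-control luminescence / Control set: 32 DMSO-only cell-control wells (high), 32 MePR drug-control wells (low) per plate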
For orientation: Cellular ATP, detected with luciferase, serves as a proxy for viable cell number.

A short description of assay [5]: H69AR cell proliferation blockers – human, duplicate replicates, primary screen (AID 580;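 active means viability at or under a set limit in both replicates, limit being median viability minus 3 SD, cut at about 48% in these data, passing the limit was not always enough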;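 further: 100% = mean luminescence of untreated wells and 0% = no signal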). The conditions noted are these: H69AR lung tumor cells viability, ATP luminescence, 72 h; at 10 µM; stronger effect = lower value.
The nature of assay [6]: MRP1 drug-resistance reversers in H69AR cells – cell-based, doxorubicin co-treatment, pilot screen (AID 601;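 active means viability loss from added drug above about 55%, and viability with drug at most 40%, in both replicates, limit read from the data, passing the limit was not always enough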). The conditions noted are these: CellTiter-Glo, 72 h, at 10 µM; for differential viability (reversal): stronger effect = higher value.
Assay [7] can be described thus: yeast transport mutant growth inhibition pilot in 384-well plates, post-Golgi transport modulator project (AID 636; in the data active means inhibition above about 31%). The conditions noted are these: absorbance 615 nm, about 18 h, stronger effect = higher value.
A short description of assay [8]: growth suppression of yeast trafficking mutant, preliminary HTS, modulators of trafficking downstream of Golgi apparatus project, 1536-format plate, OD 615 nm (AID 637). Conditions: yeast transport mutant growth, absorbance 615 nm, 18 h; stronger effect = higher value.
The mark [9] stands for this setting: H69AR cells + 2 uM doxorubicin, measured here: viability with 2 uM doxorubicin, stronger effect = lower value.
Setting [10] is: H69AR cells, compound alone cytotoxicity.

Structures are written as SMILES. Calls of active or inactive are those of the source. Unless noted, no stated cut-off is given here; in the data, active means inhibition above about 30%; inactive means the rest.

Receptor tyrosine-protein kinase erbB-2 (Homo sapiens), sequence (P04626 whole entry, looked up): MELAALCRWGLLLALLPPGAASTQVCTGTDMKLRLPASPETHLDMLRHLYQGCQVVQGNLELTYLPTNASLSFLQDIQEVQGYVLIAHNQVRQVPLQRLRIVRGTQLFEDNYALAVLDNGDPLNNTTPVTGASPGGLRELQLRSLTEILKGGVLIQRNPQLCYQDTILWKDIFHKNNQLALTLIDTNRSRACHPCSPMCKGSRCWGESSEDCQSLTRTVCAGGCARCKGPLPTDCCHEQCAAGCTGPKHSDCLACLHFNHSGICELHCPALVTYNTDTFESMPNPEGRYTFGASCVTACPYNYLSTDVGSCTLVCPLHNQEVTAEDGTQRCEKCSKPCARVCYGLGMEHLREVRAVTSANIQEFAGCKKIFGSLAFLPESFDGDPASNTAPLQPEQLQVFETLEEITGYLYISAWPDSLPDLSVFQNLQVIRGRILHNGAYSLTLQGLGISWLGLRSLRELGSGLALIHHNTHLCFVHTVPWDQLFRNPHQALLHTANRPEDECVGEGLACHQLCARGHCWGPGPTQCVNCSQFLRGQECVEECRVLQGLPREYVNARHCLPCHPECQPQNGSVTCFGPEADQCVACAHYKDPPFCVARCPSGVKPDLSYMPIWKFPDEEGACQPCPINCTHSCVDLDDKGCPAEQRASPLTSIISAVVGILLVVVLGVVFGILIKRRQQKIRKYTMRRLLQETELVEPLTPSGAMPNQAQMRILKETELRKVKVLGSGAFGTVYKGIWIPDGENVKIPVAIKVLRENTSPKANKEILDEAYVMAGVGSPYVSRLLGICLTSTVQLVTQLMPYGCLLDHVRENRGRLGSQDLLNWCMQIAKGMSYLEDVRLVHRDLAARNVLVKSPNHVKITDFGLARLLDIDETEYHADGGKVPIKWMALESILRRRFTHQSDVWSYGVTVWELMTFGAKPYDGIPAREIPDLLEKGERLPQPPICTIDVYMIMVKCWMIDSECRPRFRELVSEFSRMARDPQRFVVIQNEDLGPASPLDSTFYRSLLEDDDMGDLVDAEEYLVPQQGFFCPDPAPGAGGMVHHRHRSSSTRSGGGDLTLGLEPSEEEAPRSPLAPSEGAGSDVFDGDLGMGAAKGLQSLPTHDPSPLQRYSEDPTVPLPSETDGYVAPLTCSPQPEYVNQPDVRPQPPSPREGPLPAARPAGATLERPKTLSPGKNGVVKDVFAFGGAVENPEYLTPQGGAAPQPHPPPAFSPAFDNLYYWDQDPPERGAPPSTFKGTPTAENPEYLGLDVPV

Broadly, the viability is a read-out of living cells in per cent, often relative to untreated cells. A word on the inhibition: it is the drop in the measured response relative to a control, in per cent. Regarding `Cn1c(=O)c2c([nH]c(=O)n2C)n(C)c1=O`, the viability is 104% in assay [1]; 104% (inactive) in assay [3]; 88.7% (inactive) in assay [4]; 90.2% (inactive) in assay [5]; 95.3% in assay [6] (setting [9]); 90.2% in assay [6] (setting [10]). The Her2 level in assay [2] was 84.5% (inactive). Moreover, the differential viability (reversal) in assay [6] (H69AR cells + 2 uM doxorubicin) was -5.03% (inactive). In addition, the inhibition was -2.21% (inactive) in assay [7] and 7.21% (inactive) in assay [8].

Turning to `O=S(=O)(c1cc(Cl)ccc1Br)N1CCOCC1`, the viability in assay [1] was 95.5%; in assay [3] it was 95.5% (inactive); in assay [4], 103% (inactive); in assay [5], 91% (inactive); in assay [6] (setting [9]), 90.4%; in assay [6] (setting [10]) it was 91%. In assay [2], the Her2 level was 108% (inactive). Moreover, in assay [6] (H69AR cells + 2 uM doxorubicin), the differential viability (reversal) was 0.56% (inactive). For the same molecule, the inhibition in assay [7] was -2.99% (inactive); in assay [8], -0.17% (inactive).

On to `COc1ccc(-c2cc(C(F)F)n3ncc(C(=O)NCC4CCCO4)c3n2)cc1` (stereo not given), for which the viability in assay [1] was 92%; in assay [3] it was 92% (inactive); in assay [4], 82.7% (inactive); in assay [5], 73.6% (inactive); in assay [6] (setting [9]), 77.2%; in assay [6] (setting [10]) it was 73.6%. In assay [2], the Her2 level is 89% (inactive). Moreover, the differential viability (reversal) in assay [6] (H69AR cells + 2 uM doxorubicin) was -3.58% (inactive). For the same molecule, the inhibition in assay [7] was -0.79% (inactive); in assay [8] it was 4.35% (inactive).

As for `COc1ccc(OCCOC(=O)c2cccs2)cc1`, the viability in assay [1] was 97.5%; in assay [3], 97.5% (inactive); in assay [4], 111% (inactive); in assay [5], 109% (inactive); in assay [6] (setting [9]) it was 89.5%; in assay [6] (setting [10]) it was 109%. Moreover, in assay [2], the Her2 level was 92% (inactive). Moreover, the differential viability (reversal) in assay [6] (H69AR cells + 2 uM doxorubicin) is 19% (inactive). Also, the inhibition was -6.22% (inactive) in assay [7] and 5.24% (inactive) in assay [8].

Turning to `COc1cccc(C(=O)Nc2ncc3c(n2)CC(C)CC3=O)c1` (stereo not given), the viability is 97.5% in assay [1]; 97.5% (inactive) in assay [3]; 107% (inactive) in assay [4]; 109% (inactive) in assay [5]; 100% in assay [6] (setting [9]); 109% in assay [6] (setting [10]). The Her2 level in assay [2] was 88.5% (inactive). Also, in assay [6] (H69AR cells + 2 uM doxorubicin), the differential viability (reversal) is 9.34% (inactive). For the same molecule, the values for the inhibition in assay [7] and in assay [8] were -2.16% (inactive) and 2.22% (inactive), respectively.

On to `Cc1ccc(CNC(=O)C2CCN(S(=O)(=O)c3c(C)noc3C)CC2)cc1`, for which the viability in assay [1] was 100%; in assay [3], 100% (inactive); in assay [4], 106% (inactive); in assay [5], 104% (inactive); in assay [6] (setting [9]), 97.4%; in assay [6] (setting [10]) it was 104%. Moreover, the Her2 level in assay [2] is 102% (inactive). For the same molecule, the differential viability (reversal) in assay [6] (H69AR cells + 2 uM doxorubicin) is 6.84% (inactive). Further, the inhibition in assay [7] is -0.53% (inactive); in assay [8], -4.44% (inactive).

Take `COc1ccc(C2CC(=O)C(C=NCCN3CCOCC3)=C(O)C2)cc1` (stereo not given): the viability was 87.5% in assay [1]; 87.5% (inactive) in assay [3]; 85.7% (inactive) in assay [4]; 98.5% (inactive) in assay [5]; 95.8% in assay [6] (setting [9]); 98.5% in assay [6] (setting [10]). In addition, the Her2 level in assay [2] was 87% (inactive). In addition, the differential viability (reversal) in assay [6] (H69AR cells + 2 uM doxorubicin) is 2.73% (inactive). The inhibition in assay [7] is -0.79% (inactive); in assay [8], 8.69% (inactive).

Consider `COC(=O)c1cc(O)c(OCc2ccccc2)c(O)c1`, for which the viability was 88% in assay [1]; 88% (inactive) in assay [3]; 114% (inactive) in assay [4]; 94.3% (inactive) in assay [5]; 76.3% in assay [6] (setting [9]); 94.3% in assay [6] (setting [10]). Moreover, the Her2 level in assay [2] was 98% (inactive). The differential viability (reversal) in assay [6] (H69AR cells + 2 uM doxorubicin) is 18% (inactive). Moreover, the inhibition was 2.63% (inactive) in assay [7] and -7.09% (inactive) in assay [8].

As to `CCn1c(C)c(CCC(=O)O)c(=O)n2nc(-c3ccccc3OC)cc12`, the viability was 91% in assay [1]; 91% (inactive) in assay [3]; 100% (inactive) in assay [4]; 87.4% (inactive) in assay [5]; 88.6% in assay [6] (setting [9]); 87.4% in assay [6] (setting [10]). Besides, the Her2 level in assay [2] is 104% (inactive). The differential viability (reversal) in assay [6] (H69AR cells + 2 uM doxorubicin) was -1.22% (inactive). The inhibition in assay [7] is -0.14% (inactive); in assay [8], 23.6% (inactive).

Turning to `CCOc1ccc2cc(C#N)c(SCC(=O)N3CCOCC3)nc2c1`, the viability is 109% in assay [1]; 109% (inactive) in assay [3]; 87.1% (inactive) in assay [4]; 74.6% (inactive) in assay [5]; 42.8% in assay [6] (setting [9]); 74.6% in assay [6] (setting [10]). For the same molecule, the Her2 level in assay [2] is 81.5% (inactive). Also, the differential viability (reversal) in assay [6] (H69AR cells + 2 uM doxorubicin) was 31.8% (inactive). For the same molecule, the inhibition was -6.8% (inactive) in assay [7] and 1.94% (inactive) in assay [8].

Take `COc1ccc(C(=O)NCCCCCC(=O)O)cc1OC`: the viability in assay [1] is 125%; in assay [3] it was 125% (inactive); in assay [4], 90.5% (inactive); in assay [5], 92.2% (inactive); in assay [6] (setting [9]), 101%; in assay [6] (setting [10]) it was 92.2%. For the same molecule, in assay [2], the Her2 level was 99% (inactive). The differential viability (reversal) in assay [6] (H69AR cells + 2 uM doxorubicin) is -8.78% (inactive). In addition, the inhibition in assay [7] is -7.24% (inactive); in assay [8] it was -3.33% (inactive).

With `Nc1sccc1C(=O)c1ccc(Cl)cc1`, the viability in assay [1] was 100%; in assay [3] it was 100% (inactive); in assay [4], 82.9% (inactive); in assay [5], 90.2% (inactive); in assay [6] (setting [9]), 85.3%; in assay [6] (setting [10]), 90.2%. In assay [2], the Her2 level is 85% (inactive). Besides, the differential viability (reversal) in assay [6] (H69AR cells + 2 uM doxorubicin) was 4.88% (inactive). The inhibition in assay [7] was 0% (inactive); in assay [8], -4.17% (inactive).

`COc1ccc(-c2nc3c(c(=O)n(C)c(=O)n3C)n2CC2CC(c3ccccc3)=NO2)cc1OC` (stereo not given): the viability was 85.5% in assay [1]; 85.5% (inactive) in assay [3]; 63.4% (inactive) in assay [4]; 6.03% (active) in assay [5]; 4.58% in assay [6] (setting [9]); 6.03% in assay [6] (setting [10]). Moreover, in assay [2], the Her2 level is 85% (inactive). For the same molecule, in assay [6] (H69AR cells + 2 uM doxorubicin), the differential viability (reversal) was 1.44% (inactive). For the same molecule, the inhibition in assay [7] was -6.76% (inactive); in assay [8], 2.22% (inactive).

For `CCOC(=O)/C(C#N)=C1\Nc2ccccc2N=C1N(CC(C)C)CC(C)C`, the viability was 80% in assay [1]; 80% (inactive) in assay [3]; 86.2% (inactive) in assay [4]; 84.2% (inactive) in assay [5]; 89.6% in assay [6] (setting [9]); 84.2% in assay [6] (setting [10]). The Her2 level in assay [2] was 104% (inactive). Besides, the differential viability (reversal) in assay [6] (H69AR cells + 2 uM doxorubicin) was -5.4% (inactive). Further, the inhibition in assay [7] was -4.13% (inactive); in assay [8], -2.79% (inactive).
